Consider six compounds from ChEMBL document CHEMBL4765495, “Semisynthesis and Biological Evaluation of Platencin Thioether Derivatives: Dual FabF and FabH Inhibitors against MRSA” (ACS Med Chem Lett, 2021).

Assay [1] concerns Staphylococcus aureus. Description: Antibacterial activity against methicillin resistant Staphylococcus aureus infected in C57BL/6J mouse model of peritonitis assessed as mouse survival at 10 mg/kg, ip administered at 1 and 5 hrs post infection. The assay is classed as functional, organism-based. Put shortly:
(§1)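 Female C57BL/6J mice infected intraperitoneally with 1.5–2.0 × 10^7 CFU MRSA in 5% w/v hog gastric mucin; n = 5 per group; intraperitoneal treatment at 10 mg/kg at 1 and 5 h post-infection; vancomycin 10 mg/kg as control; survival and kidney bacterial load recorded.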

Assay [2] has as its system Staphylococcus aureus. The experiment in a line: Antibacterial activity against Staphylococcus aureus ATCC 29213 assessed as inhibition of bacterial growth measured after 16 hrs by agar plate dilution method. The assay is classed as functional. Summed up: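 MIC determined by plate dilution against the reference strain; values from at least two independent experiments.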

In assay [3] the test system is Escherichia coli. The experiment in a line: Binding affinity to His6-tagged Escherichia coli FabH expressed in Escherichia coli BL21 (DE3) assessed as decrease in melting temperature at 10 uM by SYPRO orange based differential scanning fluorimetry. Summed up:
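Purified E. coli FabH melting curves were recorded with and without ligand by thermal-shift fluorometry in 1.0 M Tris-HCl, pH 6.8, a buffer chosen from seven screened. ΔTm was taken from the Tm shift; n = 4.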

The test system of assay [4] is Staphylococcus aureus. Description: Antibacterial activity against methicillin sensitive Staphylococcus aureus assessed as inhibition of bacterial growth measured after 16 hrs by agar plate dilution method. The assay is classed as functional. Summed up:
(§2)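 Clinical MSSA and MRSA strains isolated from local hospitals; MIC determined by plate dilution; data from at least two independent experiments.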

The target of assay [5] is T1, 3-oxoacyl-[acyl-carrier-protein] synthase 2 (Staphylococcus aureus) (UniProt Q5TKS0).
T1 sequence (whole entry): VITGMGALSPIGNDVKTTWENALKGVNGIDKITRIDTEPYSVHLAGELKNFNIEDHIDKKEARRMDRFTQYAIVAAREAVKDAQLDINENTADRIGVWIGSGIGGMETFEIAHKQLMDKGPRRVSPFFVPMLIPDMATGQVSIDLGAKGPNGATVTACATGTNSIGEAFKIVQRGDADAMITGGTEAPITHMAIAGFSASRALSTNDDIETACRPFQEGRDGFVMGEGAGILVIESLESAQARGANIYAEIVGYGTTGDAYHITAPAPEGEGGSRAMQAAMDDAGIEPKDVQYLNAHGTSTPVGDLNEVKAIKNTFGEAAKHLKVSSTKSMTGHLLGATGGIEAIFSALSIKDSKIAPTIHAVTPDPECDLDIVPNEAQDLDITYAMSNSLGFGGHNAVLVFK
Description: Binding affinity to His6-tagged Staphylococcus aureus FabF expressed in Escherichia coli BL21 (DE3) assessed as decrease in melting temperature at 10 uM by SYPRO orange based differential scanning fluorimetry. Put shortly:
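S. aureus FabF melting curves were measured by DSF in 20 mM HEPES, 180 mM NaCl, pH 7.5, a buffer selected by screening seven buffers. ΔTm was derived from the melting-temperature shift caused by ligand; n = 4.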

The subject of assay [6] is Staphylococcus aureus. The experiment in a line: Antibacterial activity against methicillin resistant Staphylococcus aureus assessed as inhibition of bacterial growth measured after 16 hrs by agar plate dilution method. The assay is classed as functional. Summed up:
as §2

Assay [7] relates to Enterococcus faecalis. The experiment in a line: Antibacterial activity against Enterococcus faecalis ATCC 29212 assessed as inhibition of bacterial growth measured after 16 hrs by agar plate dilution method. The assay is classed as functional.
Assay [8] deals with Staphylococcus aureus. The experiment in a line: Inhibition of Staphylococcus aureus FabH A81V/A111T mutant assessed as bacterial growth inhibition measured after 18 hrs by resazurin dye based broth dilution assay. Summed up:
(§3)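 S. aureus strains carrying point mutations in the FabH active site; MIC determined by broth dilution; data from at least two independent experiments.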

Assay [9] deals with Staphylococcus aureus. Description: Antibacterial activity against methicillin resistant Staphylococcus aureus assessed as inhibition of bacterial growth measured after 18 hrs in presence of 10% human serum by resazurin dye based broth dilution assay. The assay is classed as functional.
In assay [10] the test system is Staphylococcus aureus. Description: Inhibition of Staphylococcus aureus FabH A81V mutant assessed as bacterial growth inhibition measured after 18 hrs by resazurin dye based broth dilution assay. Put shortly: as §3
The subject of assay [11] is Staphylococcus aureus. The experiment in a line: Antibacterial activity against methicillin resistant Staphylococcus aureus infected in C57BL/6J mouse model of peritonitis assessed as mouse survival when infected with 2.5x10^7 CFU bacteria at 10 mg/kg, ip administered at 1 and 5 hrs post infection. The assay is classed as functional, organism-based. Put shortly: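 Female C57BL/6J mice given a higher intraperitoneal MRSA inoculum of 2.5 × 10^7 CFU; intraperitoneal treatment at 1 and 5 h post-infection; survival recorded.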

Assay [12] has as its system Escherichia coli. The experiment in a line: Antibacterial activity against Escherichia coli harboring delta tolC mutant assessed as inhibition of bacterial growth measured after 16 hrs by agar plate dilution method. The assay is classed as functional.
Assay [13] has as its system Staphylococcus aureus. The experiment in a line: Antibacterial activity against methicillin resistant Staphylococcus aureus infected in C57BL/6J mouse model of peritonitis assessed as mouse survival by measuring number of mouse at 10 mg/kg, ip administered at 1 and 5 hrs post infection relative to control. The assay is classed as functional. Summed up: as §1
Assay [14] deals with Staphylococcus aureus. Description: Antibacterial activity against methicillin resistant Staphylococcus aureus infected in C57BL/6J mouse model of peritonitis assessed as bacterial load in kidney at 10 mg/kg, ip administered at 1 and 5 hrs post infection. The assay is classed as functional, organism-based. Summed up: as §1
Assay [15] has as its system Staphylococcus aureus. Description: Antibacterial activity against methicillin, fusidic-acid, macrolide resistant and lincomycin, telithromycin, cipro-bay susceptible Staphylococcus aureus assessed as bacterial growth inhibition. The assay is classed as functional.
For assay [16], the system named is Staphylococcus aureus. Description: Antibacterial activity against macrolide, lincomycin, telithromycin resistant and cipro-bay susceptible, methicillin-resistant Staphylococcus aureus assessed as bacterial growth inhibition. The assay is classed as functional.
The test system of assay [17] is Staphylococcus aureus. Description: Antibacterial activity against methicillin resistant and macrolide, lincomycin, telithromycin, cipro-bay susceptible Staphylococcus aureus assessed as bacterial growth inhibition. The assay is classed as functional.
The subject of assay [18] is Staphylococcus aureus. Description: Antibacterial activity against methicillin, macrolide, lincomycin, telithromycin, cipro-bay resistant Staphylococcus aureus assessed as bacterial growth inhibition. The assay is classed as functional.
Assay [19] can be described thus: Binding affinity to His6-tagged Escherichia coli FabF C163Q mutant expressed in Escherichia coli BL21 (DE3) assessed as binding constant measured after 200 sec by isothermal titration calorimetry. Summed up: (§4)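 Ligands were dissolved in PBS (10 mM, pH 7.4) and titrated into E. coli FabF(C163Q) in the same buffer. Protein was at 12 or 14 μM and ligand at 250 μM. Thermodynamic parameters (ΔH, ΔS, ΔG, Kd, n) were calculated from the heat of binding. Runs were done at least three times; one representative run was used.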

Assay [20] concerns Escherichia coli. The experiment in a line: Binding affinity to His6-tagged Escherichia coli FabF C163Q mutant expressed in Escherichia coli BL21 (DE3) assessed as change in entropy measured after 200 sec by isothermal titration calorimetry. Summed up:
as §4

Assay [21] can be described thus: Inhibition of Staphylococcus aureus FabH.
Assay [22] is described as follows: Inhibition of Staphylococcus aureus FabB/FabF.
Assay [23] relates to Escherichia coli. Description: Binding affinity to His6-tagged Escherichia coli FabF C163Q mutant expressed in Escherichia coli BL21 (DE3) assessed Gibbs free energy change measured after 200 sec by isothermal titration calorimetry. Put shortly: as §4
Assay [24] relates to Escherichia coli. Description: Binding affinity to His6-tagged Escherichia coli FabF C163Q mutant expressed in Escherichia coli BL21 (DE3) assessed as change in enthalpy measured after 200 sec by isothermal titration calorimetry. Summed up: as §4
The test system of assay [25] is Escherichia coli. The experiment in a line: Binding affinity to His6-tagged Escherichia coli FabF C163Q mutant expressed in Escherichia coli BL21 (DE3) assessed as stoichiometry ratio measured after 200 sec by isothermal titration calorimetry. Summed up:
as §4

pIC50, pKd: −log10 of the molar value. Converted amounts (≈) assume the structure as drawn. The source made the active and inactive calls. The calls are words filed in the database; no cut-off is given here.

With `C=C1C[C@]23C=C(SC4CCCCC4)C(=O)[C@@](C)(CCC(=O)Nc4c(O)ccc(C(=O)O)c4O)[C@@H]2C[C@H]1CC3`, the outcome in assay [1] was inactive. The MIC in assay [2], in [4] and in [6] was 2 µg/mL (≈ 3.71 µM) each time. Moreover, the result in [3] and in assay [5] was Active.

For the compound `C=C1C[C@]23C=C(Sc4ccoc4C)C(=O)[C@@](C)(CCC(=O)Nc4c(O)ccc(C(=O)O)c4O)[C@@H]2CC1CC3` (single isomer, unassigned), the MIC in assay [7] came to 2 µg/mL (≈ 3.72 µM); in assay [2] it was 2 µg/mL (≈ 3.72 µM); in assay [4], 1 µg/mL (≈ 1.86 µM); in assay [8] it was 8 µg/mL (≈ 14.9 µM); in [9], 16 µg/mL; in [10], 8 µg/mL (≈ 14.9 µM). Besides, the MIC is over 32 µg/mL in assay [12] and 1 µg/mL (≈ 1.86 µM) in assay [6]. Moreover, the outcome in [3] and in assay [5] was Active. In assay [11], the outcome was inactive.

`C=C1C[C@]23C=C(SCc4ccccc4)C(=O)[C@@](C)(CCC(=O)Nc4c(O)ccc(C(=O)O)c4O)[C@@H]2CC1CC3` (single isomer, unassigned): the MIC came to 2 µg/mL (≈ 3.65 µM) in assay [7]; 2 µg/mL (≈ 3.65 µM) in assay [2]; 1 µg/mL (≈ 1.83 µM) in [4]; 4 µg/mL (≈ 7.3 µM) in assay [8]; 16 µg/mL in [9]; 8 µg/mL (≈ 14.6 µM) in assay [10]. Also, the values for the MIC in assay [12] and in assay [6] were over 32 µg/mL and 1 µg/mL (≈ 1.83 µM), respectively. The outcome in assay [3] and in assay [5] was Active. Further, the outcome in assay [11] was inactive.

As for `C=CCSC1=C[C@]23CCC(C[C@H]2[C@](C)(CCC(=O)Nc2c(O)ccc(C(=O)O)c2O)C1=O)C(=C)C3` (single isomer, unassigned), the values for the MIC in [2], in assay [4] and in assay [6] were 2 µg/mL (≈ 4.02 µM), 1 µg/mL (≈ 2.01 µM) and 1 µg/mL (≈ 2.01 µM), respectively. The result in assay [3], in assay [5] and in [14] was Active. Also, the Activity in [13] is 80%.

On to `C=C1[C@H]2CC[C@@]3(C=CC(=O)[C@@](C)(CCC(=O)Nc4c(O)ccc(C(=O)O)c4O)[C@@H]3C2)[C@H]1O` [PLATENCIN A3], for which the MIC in assay [15], in assay [16], in [17] and in assay [18] was 8 µg/mL (≈ 18.1 µM) in each case.

Turning to `C=C1C[C@@]23C=CC(=O)[C@@](C)(CCC(=O)Nc4c(O)ccc(C(=O)O)c4O)[C@@H]2C[C@@H]1CC3` [PLATENCIN], the pKd in assay [19] was 7.57. Moreover, the MIC was 2 µg/mL (≈ 4.7 µM) in assay [7]; 1 µg/mL (≈ 2.35 µM) in assay [2]; 1 µg/mL (≈ 2.35 µM) in [4]; 32 µg/mL (≈ 75.2 µM) in [8]; 8 µg/mL in assay [9]; over 32 µg/mL in assay [10]. Also, the MIC is 4 µg/mL (≈ 9.4 µM) in [12] and 1 µg/mL (≈ 2.35 µM) in assay [6]. Besides, the result in assay [1], in assay [3], in assay [5] and in assay [14] was Active. Besides, the -TdeltaS in assay [20] was -7.44 kcal/mol. In addition, the negative-log IC50 (pIC50) is 5.04 in assay [21] and 5.34 in assay [22]. Further, in assay [11], the outcome was inactive. In [23], the deltaG was -10.3 kcal/mol. For the same compound, the deltaH in [24] is -2.84 kcal/mol. Besides, the Ratio in [25] is 1.12.
